Published values from different studies.
Target: Microtubule-associated serine/threonine-protein kinase 1 (MAST1, Homo sapiens, UniProt Q9Y2H9)

With `Cc1cnn2ncc(-c3ccnc(N(C)C)n3)c2c1` the remaining binding was 100% (binding; 1 µM).
`O=C(c1ccc(Nc2ncc(Cl)c(-c3cc4ccccc4s3)n2)cc1)N1CCC(N2CCCC2)CC1` gave a remaining binding of 52% (binding, competition with immobilised ligand; 1 µM).
For `CN([C@@H]1CCc2c(CC(=O)O)c3ccccc3n2C1)S(=O)(=O)c1ccc(F)cc1`, the remaining binding was 100% (cell-free assay, competition with immobilised ligand; 1 µM).
The remaining binding of `CCN1CCN(Cc2ccc(C(=O)Nc3ccc(C)c(Oc4ccc5c(c4)CC(=O)N5)c3)cc2C(F)(F)F)CC1` is reported as 100% (binding, competition with immobilised ligand; 1 µM).
`COc1ccc2c(c1)O[C@H](c1ccc(OC)c(OC)c1)C[C@@H]2NC(=O)C1(c2ccc3c(c2)OC(F)(F)O3)CC1` has a remaining binding of 100% (cell-free assay, competition with immobilised ligand; 1 µM).
With `C[C@@H](c1ccc(-n2cnc3c(N)ncnc32)cc1)N1CCc2nn(C)c(Cc3ccccc3)c2C1=O` the remaining binding was 40% (binding, competition with immobilised ligand; 0.1 µM).
`F[C@@H]1CCN(c2nccc(-c3cnn4ncccc34)n2)C1` gave a remaining binding of 100% (binding; 1 µM).
With `C=CC(=O)N1CCC(C(=O)NCC(=O)N2CCN(c3nc(-c4cnc(N)nc4C(F)F)nc(N4CCOCC4)n3)CC2)CC1` the remaining binding was 100% (binding, competition with immobilised ligand; 1 µM).
`O=C(NCC1CCOCC1)c1n[nH]cc1NC(=O)c1c(F)cccc1F` gave a remaining binding of 51% (binding, competition with immobilised ligand; 1 µM).
For `O=C(NCCCN1CCOCC1)c1ccc(Nc2ncc(Cl)c(-c3ccc(Cl)s3)n2)cc1`, the remaining binding was 63% (binding, competition with immobilised ligand; 1 µM).
`CS(=O)(=O)N1CCCC(NC(=O)[C@H](CCC2CCCCC2)NC(=O)c2ccc(CNc3ncnc4c3nnn4-c3ccccc3)cc2)C1` (stereo partly drawn) has a remaining binding of 100% (cell-free assay, competition with immobilised ligand; 0.1 µM).
With `COc1cnc(Nc2cccc(S(N)(=O)=O)c2)nc1N1CCN(c2ccccc2)C(=O)C1` the remaining binding was 100% (binding, competition with immobilised ligand; 1 µM).
For `c1cnn2ncc(-c3ccnc(N4CCC45COC5)n3)c2c1`, the remaining binding was 55% (binding; 1 µM).
`COc1cnc(Nc2cccc(S(N)(=O)=O)c2)nc1N1CCN(c2ccccc2)CC1` gave a remaining binding of 69% (binding, competition with immobilised ligand; 1 µM).
`Cc1cnc(Nc2ccc(C(=O)N3CCC(N4CCCC4)CC3)cc2)nc1-c1cc2ccccc2s1` gave a remaining binding of 55% (binding, competition with immobilised ligand; 1 µM).
`N[C@H]1CCN(c2nccc(-c3cnn4ncccc34)n2)C1` has a remaining binding of 100% (binding; 1 µM).
`CCC(=O)N[C@@H]1CC[C@H](C(=O)N(C)c2ccc(-c3nc4ccccc4o3)cc2)C1` gave a remaining binding of 94% (cell-free assay, competition with immobilised ligand; 1 µM).
`CN(C)c1nccc(-c2cnn3ncccc23)n1` gave a remaining binding of 76% (binding; 1 µM).
For `CCCOc1ccc([C@@H]2[C@@H](C(=O)O)[C@H](c3ccc4c(c3)OCO4)CN2CC(=O)Nc2c(CC)cccc2CC)cc1`, the remaining binding was 100% (cell-free assay, competition with immobilised ligand; 1 µM).
With `C[C@H]1CCN(c2nccc(-c3cnn4ncccc34)n2)C1` the remaining binding was 82% (binding; 1 µM).
`O=C(Nc1cccnn1)N1CC(C/C=C/c2cncc(Oc3ccc(C(F)(F)F)cn3)n2)C1` gave a remaining binding of 58% (cell-free assay, competition with immobilised ligand; 1 µM).
